Columns and labels:
[1] = Inhibition of Proteus vulgaris CCM 1956 urease by steady state kinetic study
Procedure, shortened: (§1)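 Assay at 30 °C in 3 mM phosphate pH 7.0 with 2-100 mM urea. Ammonia read by Berthelot indophenol at 650 nm. Enzyme-inhibitor preincubated 30 min before urea, or diluted 30-fold from a concentrated mix. Ki* from linear regression, triplicates.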

[2] = Inhibition of Bacillus pasteurii CCM 2056 urease by steady state kinetic study; parameters: species or system Sporosarcina pasteurii; procedure, shortened: as §1
Urease = Urease (Helicobacter pylori, UniProt Q0PXQ5); experiment: Inhibition of Helicobacter pylori urease
[3] = Inhibition of Klebsiella aerogenes urease

Chain of Urease (Q0PXQ5 whole entry): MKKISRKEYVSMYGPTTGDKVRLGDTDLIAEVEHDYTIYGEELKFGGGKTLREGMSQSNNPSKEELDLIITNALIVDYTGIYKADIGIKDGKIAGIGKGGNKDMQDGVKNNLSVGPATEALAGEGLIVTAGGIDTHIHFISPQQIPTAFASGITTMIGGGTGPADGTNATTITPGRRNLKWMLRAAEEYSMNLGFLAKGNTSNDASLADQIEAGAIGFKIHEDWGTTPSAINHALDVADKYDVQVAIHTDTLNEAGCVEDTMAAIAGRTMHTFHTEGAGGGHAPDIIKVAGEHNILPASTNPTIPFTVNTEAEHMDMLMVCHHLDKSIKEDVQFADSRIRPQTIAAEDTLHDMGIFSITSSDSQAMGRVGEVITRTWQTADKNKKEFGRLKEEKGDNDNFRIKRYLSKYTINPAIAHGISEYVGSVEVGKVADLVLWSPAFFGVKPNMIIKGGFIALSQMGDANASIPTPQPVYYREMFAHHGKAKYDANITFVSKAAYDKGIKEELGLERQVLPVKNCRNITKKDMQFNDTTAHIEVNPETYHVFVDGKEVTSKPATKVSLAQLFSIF

Row | Compound | IC50 [1] | Ki [1] | IC50 [2] | Ki [2] | IC50 (Urease) | Ki [3]
1 | CP(=O)(O)CNC(=O)[C@@H](N)CO | 342 µM | 41 µM | 150 µM | 37 µM |  | 
2 | CP(=O)(O)CNC(=O)[C@@H](N)Cc1ccccc1 | 754 µM | 176 µM | 600 µM | 215 µM |  | 
3 | CP(O)(=S)CNC(=O)OCc1ccccc1 (configuration not stated) | 158 µM | 14 µM | 112 µM | 17.5 µM |  | 
4 | CC(C)[C@H](N)C(=O)NCP(C)(=O)O | 617 µM | 208 µM | 485 µM | 120 µM |  | 
5 | CP(=O)(O)CNC(=O)[C@@H](N)COCc1ccccc1 | 183 µM | 32.6 µM | 80 µM | 25 µM |  | 
6 | CP(=O)(O)CNC(=O)OCc1ccccc1 | 319 µM | 65 µM | 123 µM | 43 µM |  | 
7 | CP(O)(=S)CNC(=O)CNC(=O)OCc1ccccc1 (configuration not stated) | 3.1 µM | 0.45 µM | 1.8 µM | 0.17 µM |  | 
8 | NCC(=O)NCC(=O)NO |  |  |  |  | 0.79 µM | 
9 | CP(=O)(O)CNC(=O)CN | 86 µM | 30 µM | 60 µM | 21 µM |  | 
10 | CP(=O)(O)CNC(=O)CNC(=O)OCc1ccccc1 | 640 µM | 178 µM | 450 µM | 135 µM |  | 
11 | CC(=O)NO [ACETOHYDROXAMIC ACID] |  |  |  |  |  | 2.6 µM
12 | CP(=O)(O)CN [AMINOMETHYL(METHYL)PHOSPHINIC ACID] | 2530 µM | 425 µM | 1100 µM | 340 µM |  | 
13 | CNCP(C)(=O)O [METHYL((METHYLAMINO)METHYL)PHOSPHINIC ACID] | 153 µM | 27 µM | 60 µM | 18 µM |  | 
14 | NP(N)(=O)Oc1ccccc1 [PHENYL PHOSPHORDIAMIDATE] |  |  |  | 0.0006 µM |  | 

Source: ChEMBL document CHEMBL1140057, “Design, synthesis, and evaluation of novel organophosphorus inhibitors of bacterial ureases” (J Med Chem, 2008)
